Assay outcomes from PubChem.
Many of the other results were omitted from the sample, so hits are more common in it than they were.
T cruzi intra = inhibitors of intracellular Trypanosoma cruzi | intracellular Trypanosoma cruzi in host cells, plate reader | activity score (inhibition), % at 5.01 µM | 22,000 compounds, 4.9% hits | AID 651903; in the data active = activity score above about 55%; inconclusive = no clear call, values can overlap the other calls;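 also: parasites and compound incubated about four days before reading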
YB-1 expression = YB-1 expression inhibition | AID 434959 | delta delta Cp (YB-1 minus CDIP) (test concentration not listed) | 30,000 compounds, 0.37% hits | U2OS, qRT-PCR YB-1 vs CDIP delta delta Cp, 16 h; active compounds read high; zero = DMSO, each unit about twofold;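 active = delta delta Cp rounded down to an integer at or above 3, about 3 SD of DMSO wells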;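 also: higher means less YB-1 transcript or more CDIP transcript relative to DMSO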
INS-1E rescue = INS-1E beta cell protection from cytokine death. INS-1E cytokine-induced death, ATP luminescence, 48 h; normalised: neutral wells 0, positive control 100. protection from cytokine-induced ATP loss, % at 10 µM. 20,000 compounds, 0.1% hits. AID 488910;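 active = mean replicate protection from cytokine-induced ATP loss at least 50% and at least 75% of replicates each reaching 50%; inconclusive = meets only one of the two criteria, mean or replicate share; inactive = fails both the mean and replicate share criteria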
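Assay system: INS-1E rat insulinoma cells. Amount: 8000 cells per well. Medium: phenol-red-free RPMI with 5% fetal bovine serum. Reagent: IL-1β, TNF-α and IFN-γ cytokine mix. Doses: one compound concentration, pin transfer. Schedule: 48 h co-treatment, 10 min post-lysis read. Detection: CellTiter-Glo luminescence measuring cellular ATP.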
Each line names hits and unclear results; the compound was inactive in the other large screens.

C[C@@H]1CCCCO[C@@H](CN(C)Cc2ccc(Cl)c(Cl)c2)[C@@H](C)CN([C@H](C)CO)C(=O)c2cc(NS(=O)(=O)c3cccs3)ccc2O1	T cruzi intra 68
O=C(Nc1ccc([N+](=O)[O-])cc1O)Nc1ccccc1Br	YB-1 expression 3 (no result: T cruzi intra, INS-1E rescue)
COc1ccc(S(=O)(=O)N(C)C[C@@H]2Oc3ccc(NC(=O)Nc4cccc5ccccc45)cc3CC(=O)N([C@H](C)CO)C[C@@H]2C)cc1	none
COc1ccc(NC(=O)Nc2ccc3c(c2)C(=O)N([C@H](C)CO)C[C@H](C)[C@@H](CN(C)Cc2ccc(C(F)(F)F)cc2)OCCCC[C@@H](C)O3)cc1	T cruzi intra 63
COc1cc(/C=N/NC(=O)CCCCCC(=O)Nc2ccccc2O)c(Br)cc1O	none
C[C@H](CO)N1C[C@H](C)[C@H](CN(C)CC2CC2)Oc2ccc(NC(=O)Nc3ccc(F)cc3)cc2CC1=O	none
Cc1noc(C)c1NC(=O)Nc1ccc2c(c1)C(=O)N([C@H](C)CO)C[C@H](C)[C@H](CN(C)Cc1ccc3c(c1)OCO3)OCCCC[C@@H](C)O2	none
C[C@H]1CN([C@@H](C)CO)C(=O)Cc2cc(NC(=O)Nc3cccc4ccccc34)ccc2O[C@@H]1CN(C)Cc1ccc(C(=O)Nc2ccccc2N)cc1	none
COc1ccc(N(CN2C(=O)c3ccccc3C2=O)C(=O)c2ccccc2)cc1	none (no result: T cruzi intra, INS-1E rescue)
C[C@H]1CN([C@@H](C)CO)C(=O)Cc2cc(NC(=O)Nc3ccc(C(F)(F)F)cc3)ccc2O[C@H]1CN(C)Cc1ccc(Oc2ccccc2)cc1	none
C[C@@H]1CN([C@@H](C)CO)C(=O)Cc2cc(NC(=O)Nc3ccc(C(F)(F)F)cc3)ccc2O[C@@H]1CN(C)S(=O)(=O)c1cccs1	T cruzi intra 73
COc1cc(/C=N/NC(=O)CCCCCCC(=O)Nc2ccccc2O)c([N+](=O)[O-])cc1OC	none
C[C@@H]1CCCCO[C@@H](CN(C)Cc2ccc(C(F)(F)F)cc2)[C@@H](C)CN([C@H](C)CO)C(=O)c2cc(NC(=O)Cc3ccccc3)ccc2O1	T cruzi intra 63
COc1ccc(NC(=O)Nc2ccc3c(c2)CC(=O)N([C@H](C)CO)C[C@H](C)[C@H](CN(C)Cc2ccc(C(=O)Nc4ccccc4N)cc2)O3)cc1	T cruzi intra inconclusive
C[C@@H]1CN([C@H](C)CO)C(=O)CCCn2nncc2CO[C@H]1CN(C)S(=O)(=O)c1ccc(-c2ccccc2)cc1	none
CCCS(=O)(=O)/C(C#N)=C/c1sccc1Oc1ccccc1	none (no result: T cruzi intra, INS-1E rescue)
C[C@@H]1CCCCO[C@@H](CN(C)Cc2ccc(Cl)c(Cl)c2)[C@@H](C)CN([C@H](C)CO)C(=O)c2cc(NC(=O)C3CCCCC3)ccc2O1	T cruzi intra 88
C[C@@H]1CN([C@H](C)CO)C(=O)CCCn2nncc2CO[C@@H]1CN(C)Cc1ccc(-c2ccccc2)cc1	T cruzi intra 60 (no result: INS-1E rescue)
C[C@H]1CN([C@@H](C)CO)C(=O)Cc2cc(NC(=O)Nc3ccccc3)ccc2O[C@H]1CN(C)Cc1ccc(Cl)c(Cl)c1	none
C[C@H](CO)N1C[C@H](C)[C@H](CN(C)Cc2ccccc2)Oc2ccc(N(C)C)cc2CC1=O	none
C[C@H]1CN([C@@H](C)CO)C(=O)Cc2cc(NC(=O)Cc3ccccc3)ccc2O[C@@H]1CN(C)Cc1ccccc1	none
O=C(NO)c1cccc(C(=O)N/N=C/c2cccc(O)c2O)c1	none
C[C@@H]1CCCCO[C@@H](CN(C)Cc2ccc(C(=O)Nc3ccccc3N)cc2)[C@@H](C)CN([C@H](C)CO)C(=O)c2cc(NC(=O)Nc3ccc(F)cc3)ccc2O1	none
O=C(N/N=C/c1ccccc1O)c1ccccc1O	none
C[C@H]1CN([C@@H](C)CO)C(=O)c2cc(NS(=O)(=O)c3ccc(F)cc3)ccc2O[C@@H]1CN(C)Cc1ccc(Cl)c(Cl)c1	T cruzi intra 70
C[C@H]1CN([C@@H](C)CO)C(=O)Cc2cc(N(C)C)ccc2O[C@@H]1CN(C)Cc1ccc(Oc2ccccc2)cc1	T cruzi intra 67
C[C@@H]1CN([C@H](C)CO)C(=O)c2cccc(NC(=O)Nc3ccc(C(F)(F)F)cc3)c2O[C@@H]1CN(C)S(=O)(=O)c1ccc(Cl)cc1	T cruzi intra 63
C[C@H]1CN([C@@H](C)CO)C(=O)c2cccc(NC(=O)Nc3ccc(C(F)(F)F)cc3)c2O[C@@H]1CN(C)S(=O)(=O)c1ccc(F)cc1	none
COc1ccc(CN(C)C[C@H]2Oc3ccc(NC(=O)Nc4ccc5c(c4)OCO5)cc3C(=O)N([C@@H](C)CO)C[C@H]2C)cc1	none
C[C@@H]1CCCCO[C@@H](CN(C)Cc2ccc(C(=O)O)cc2)[C@@H](C)CN([C@H](C)CO)C(=O)c2cc(NC(=O)Nc3ccc(C(F)(F)F)cc3)ccc2O1	none
C[C@H]1CN([C@@H](C)CO)C(=O)c2cccc(NC(=O)Nc3ccc(C(F)(F)F)cc3)c2O[C@@H]1CN(C)Cc1ccc(-c2ccccc2)cc1	none
